Screening results from PubChem.
This is a sample that favours compounds with a hit; in the whole collection about 2.5% have one here.
SENP7 inh: blocks the human protease SENP7. AID 434973. inhibition, % at 5 µM. recombinant SENP7, Z-RLRGG-aminoluciferin luminescence, 40 min. hit rate 1.5% among 330,000. Q9BQF6;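 active means inhibition above about 50% at the single test dose, limit read from the data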;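 further: plate controls were DMSO with enzyme for no effect and no enzyme buffer wells for full effect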
SENP6 block: inhibitors of human SENP6 protease; Q9GZR1; Recombinant SENP6 catalytic domain, aminoluciferin luminescence; inhibition, % at 10 µM; hit rate 1.8% among 330,000;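 active means inhibition above about 50% at the single tested dose, limit read from the data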;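 further: plate controls were DMSO wells with enzyme for no effect and DMSO wells lacking enzyme for full effect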
Target sequence (Q9GZR1 628-1112 limits assumed): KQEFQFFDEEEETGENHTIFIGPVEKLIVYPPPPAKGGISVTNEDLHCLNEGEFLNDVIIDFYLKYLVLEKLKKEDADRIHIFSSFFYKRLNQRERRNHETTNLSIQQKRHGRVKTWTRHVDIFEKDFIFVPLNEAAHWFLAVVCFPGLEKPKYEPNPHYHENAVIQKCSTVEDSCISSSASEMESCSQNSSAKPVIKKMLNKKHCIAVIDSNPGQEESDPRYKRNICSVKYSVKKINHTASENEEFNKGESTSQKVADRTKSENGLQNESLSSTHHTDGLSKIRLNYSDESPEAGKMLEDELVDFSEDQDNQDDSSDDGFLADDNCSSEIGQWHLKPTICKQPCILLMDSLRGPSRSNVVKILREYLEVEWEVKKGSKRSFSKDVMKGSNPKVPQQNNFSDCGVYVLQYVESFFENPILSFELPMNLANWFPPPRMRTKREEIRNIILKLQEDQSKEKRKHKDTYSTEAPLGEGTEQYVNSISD
SENP1 FRET inh: SENP1 (human) catalytic domain inhibition; AID 624204; recombinant SENP1 catalytic domain, CyPet-SUMO1-YPet FRET cleavage; inhibition, % at 10 µM; hit rate 0.21% among 360,000;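 active means inhibition at least 30% at 10 µM, raw YFP signal under a set limit, fluorescence ratio 0.5 to 1.5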;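 further: 0% = enzyme with DMSO and 100% = no enzyme wells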
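Controls: no-enzyme wells low, DMSO-plus-enzyme wells high control. Test system: human recombinant His6-tagged SENP1 catalytic domain enzyme. Reagent: SFCypet-SUMO1-SFYpet FRET protein substrate, 25 nM final. Doses: one dose per compound, 10 µM, 0.5% DMSO. Detection: FRET, CFP and YFP emission. Timing: 50 min reaction at room temperature.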
SENP8 block-1: inhibitors of human SENP8 protease. Q96LD8. purified SENP8, Z-RLRGG-aminoluciferin cleavage, luminescence. inhibition, % at 10 µM. hit rate 1.2% among 330,000. AID 2540; in the data active means inhibition above about 50%
SENP8 block-2: inhibitors of human SENP8 protease; hit rate 0.64% among 360,000; Q96LD8; recombinant SENP8, Nedd8 substrate fluorescence; inhibition, % at 20 µM; in the data active means inhibition mostly above about 40%, no sharp cut-off; inactive means mostly below about 27%
SENP8 conf: SENP8 (human) inhibition, single concentration confirmation. shares compounds with SENP8 block-2. purified SENP8, Nedd8-AMC/pro-Nedd8 cleavage fluorescence, 30 min. inhibition, % at 25 µM. hit rate 15% among 1,400. AID 624319; in the data active means inhibition mostly above about 39%, no sharp cut-off; inactive means mostly below about 34%
* marks the source's active call; other numbers are inactive results; / = not tested or not shown.

SMILES	SENP7 inh	SENP6 block	SENP1 FRET inh	SENP8 block-1	SENP8 block-2	SENP8 conf
O=[N+]([O-])c1cc(-n2cccc2)ccc1N1CCOCC1	9	11	13	6	42*	8
COc1ccc(Cl)cc1NC(=O)CN1CCN(S(=O)(=O)N2CCCCC2)CC1	-2	-21	2	12	10	/
CC(=O)n1cc(CO)c2ccccc21	-3	-9	0	0	45*	8
O=C1Cc2ccccc2C(=O)N1c1ccc(F)cc1Cl	19	49	-29	21	72*	50*
Cc1cccc(N2C(=O)C(Cl)=C(N3CCOCC3)C2=O)c1	-12	0	6	-4	46*	2
O=C1COC(c2ccccc2)=CN1Cc1ccccc1	1	0	2	7	0	/
CCOc1ccc(OCC(=O)Nc2ccc(S(=O)(=O)Nc3cc(C)nc(C)n3)cc2)cc1	-5	-11	-1	-2	42*	5
O=C1CC(CC(=O)N/N=C/c2ccccc2[N+](=O)[O-])=NN1	11	11	0	0	40*	13
NS(=O)(=O)c1ccc(S(=O)(=O)N2CCN(C3CCCC3)CC2)cc1	-8	-21	0	-11	11	/
CCC(=O)NC(Nc1sc2c(c1C(=O)OC)CCCC2)(C(F)(F)F)C(F)(F)F	-1	-8	2	0	43*	12
CC1(c2nnnn2-c2ccc3c(c2)OCCO3)CCC(=O)N1CCCn1ccnc1 (stereo not given)	/	/	-1	/	9	/
O=C1CCN(CCCc2ccccc2)CCN1[C@H](CO)Cc1ccccc1	-1	0	0	3	17	/
COc1ccc(OC)c(Cc2nnc(CCC(=O)N3CCN(C4CCCC4)CC3)o2)c1	-14	-10	2	-7	2	/
CCc1nnc(NC(=O)c2cc3ccccc3oc2=O)s1	5	-10	-5	0	6	/
COc1ccc(-c2nc[nH]c2[N+](=O)[O-])cc1	-7	-6	2	1	49*	17
CC1CCCC/C1=N/Nc1ccc([N+](=O)[O-])cc1[N+](=O)[O-] (stereo not given)	-3	8	1	-3	47*	-1
CC1=C(SCCC#N)S/C(=C2\SC(C)=C(SCCC#N)S2)S1	3	-6	0	2	46*	69*
COc1cc(NS(=O)(=O)c2ccc(NC(=O)/C(=C\c3ccccc3OC)NC(=O)c3ccccc3)cc2)nc(OC)n1	-4	2	-1	1	-3	/
CN1C(=O)C(C)(C)c2cc(S(=O)(=O)NCc3ccc(C(=O)NCc4ccco4)cc3)ccc21	4	-5	0	6	0	/
CCN(C)C1CN(Cc2cn(CCCC(=O)OC)nn2)S(=O)(=O)C1 (stereo not given)	/	/	2	/	13	/
COc1cccc(Nc2cc(N3CCOCC3)c3nonc3c2[N+](=O)[O-])c1	-9	4	-19	-6	44*	14
COc1ccc(-c2ccc3c(c2)S(=O)(=O)c2cccc(C(=O)NC4CC4)c2C3=O)cc1OC	-4	-4	-5	4	-13	/
COc1ccccc1C1C(C(C)=O)=C(O)C(=O)N1c1ccc(O)cc1 (stereo not given)	10	9	2	-8	-24	/
CCc1ccccc1NC(=O)CCc1c(C)nn(-c2ccc(N3CCOCC3)nn2)c1C	-3	9	0	4	-7	/
Nc1ccc(-c2cc(N)n(-c3ccccc3)n2)cc1	18	7	-1	13	-174	/
CCC(C)(C)C1CCC(=NNC(=S)Nc2ccccc2)CC1 (stereo not given)	5	-10	2	5	45*	0
Cc1csc(Nc2nc(N)c(C(=O)Nc3cc(Cl)ccc3F)o2)n1	1	-9	0	1	17	/
O=C(Nc1ccc(F)cc1)C(CCc1ccccc1)N1CCN(c2ccncc2)CC1 (stereo not given)	/	/	1	/	17	/
CCCC(=O)Nc1ccccc1NC(=O)c1ccc(OCC)cc1	-1	-3	4	1	14	/
